Columns and labels:
[1] = molecular target: T1, Peroxisome proliferator-activated receptor gamma (Homo sapiens, UniProt P37231); assay: Displacement of [3H]rosiglitazone from human PPARgamma ligand binding domain expressed in Escherichia coli BL21 after 12 hrs by liquid scintillation counting
T1 sequence (P37231 whole entry): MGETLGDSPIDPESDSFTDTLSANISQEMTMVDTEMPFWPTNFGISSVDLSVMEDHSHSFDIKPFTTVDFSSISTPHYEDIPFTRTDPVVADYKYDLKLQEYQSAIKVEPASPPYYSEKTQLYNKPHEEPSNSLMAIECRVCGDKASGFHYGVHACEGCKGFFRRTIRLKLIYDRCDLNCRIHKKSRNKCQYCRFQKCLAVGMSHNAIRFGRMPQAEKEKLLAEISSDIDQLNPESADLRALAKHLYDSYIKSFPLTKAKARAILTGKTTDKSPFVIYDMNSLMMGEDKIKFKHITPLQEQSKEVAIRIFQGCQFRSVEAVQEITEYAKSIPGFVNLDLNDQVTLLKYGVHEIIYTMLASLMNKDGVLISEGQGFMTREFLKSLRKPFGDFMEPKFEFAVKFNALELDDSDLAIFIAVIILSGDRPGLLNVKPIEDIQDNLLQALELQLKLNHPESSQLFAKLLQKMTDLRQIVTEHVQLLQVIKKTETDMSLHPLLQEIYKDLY
Summary of the method: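 His-tagged hPPARγ LBD purified on Co2+ affinity resin, preincubated 12 h at 4 °C with 40 nM [3H]rosiglitazone (50 Ci/mmol) in 10 mM Tris pH 8.0, 50 mM KCl, 10 mM DTT. Unlabeled ligand or DMSO vehicle added, then a further 12 h at 4 °C. Bound and free label separated on Sephadex G-25 and counted by scintillation. Results as % bound vs vehicle; Ki from concentration-dependent displacement.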

Mus musculus = assay: Antiinflammatory activity against carrageenan-induced air pouch inflammation in po dosed mouse assessed as inhibition of leukocyte infiltration administered 1 hr before carrageenan challenge measured after 6 hrs by hemocytometry relative to untreated control

SMILES	Ki [1]	inhibition (INH) (Mus musculus)
O=C1S/C(=C\c2ccc(Cl)cc2Cl)C(=O)N1Cc1c(F)cccc1Cl	4 µM	41.6%
O=C1S/C(=C\c2ccc3c(c2)Cc2ccccc2-3)C(=O)N1Cc1cccc(Cl)c1	–	65.2%
COc1ccc(/C=C2\SC(=O)N(Cc3cccc(Cl)c3)C2=O)cc1	–	42%
COc1ccc(Br)cc1/C=C1\SC(=O)N(Cc2cccc(Cl)c2)C1=O	–	47.4%
CS(=O)(=O)c1ccc(/C=C2\SC(=O)N(Cc3cccc(Cl)c3)C2=O)cc1	43 µM	63.9%
CS(=O)(=O)c1ccc(/C=C2\SC(=O)N(Cc3ccccc3Br)C2=O)cc1	7.3 µM	73.3%
COc1ccc(/C=C2\SC(=O)N(Cc3cccc(Cl)c3)C2=O)cc1Br	–	51.5%
O=C1S/C(=C\c2ccc(-c3ccccc3)cc2)C(=O)N1Cc1cccc(Cl)c1	43.6 µM	67%
CN(CCOc1ccc(CC2SC(=O)NC2=O)cc1)c1ccccn1 (stereo not drawn) [ROSIGLITAZONE]	–	72%
